Activity and MIC data for one compound are collected here from ChEMBL document CHEMBL1649314, “Experimental murine scedosporiosis: histopathology and azole treatment” (2010).

Broadly, the MIC is the lowest concentration found to suppress growth.

Experiment [1] has as its system Scedosporium aurantiacum. Kind of experiment: Antifungal activity against Scedosporium aurantiacum CBS 116910 infected in immunosuppressed OF1 mouse assessed as reduction in kidney fungal burden at 1.5 mg/kg/day, ip administered 24 hrs postinfection for 10 days measured after 20 days. Type of experiment: functional, organism-based.
In experiment [2] the test system is Scedosporium apiospermum. Kind of experiment: Antifungal activity against Scedosporium apiospermum CBS 117407 by broth dilution method. The class given is functional. Background: In broth dilution the organism is exposed to a series of concentrations in liquid medium.
Experiment [3] relates to Scedosporium apiospermum. Nature of the experiment: Antifungal activity against Scedosporium apiospermum IHEM 14464 infected in immunosuppressed OF1 mouse assessed as reduction in kidney fungal burden at 1.5 mg/kg/day, ip administered 24 hrs postinfection for 10 days measured after 20 days. The class given is functional, organism-based.
Experiment [4] concerns Scedosporium apiospermum. Kind of experiment: Antifungal activity against Scedosporium apiospermum IHEM 14464 by broth dilution method. Type of experiment: functional.
Experiment [5] is described as follows: Antifungal activity against Scedosporium aurantiacum IHEM 15458 infected in immunosuppressed OF1 mouse assessed as prolonged survival of mouse at 1.5 mg/kg/day, ip administered 24 hrs postinfection for 10 days measured after 20 days. Type of experiment: functional, organism-based. An outline of the steps: (§1)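 Male OF1 mice immunosuppressed 1 day before infection with cyclophosphamide 200 mg/kg i.p. plus 5-fluorouracil 150 mg/kg i.v. Infection: 1 × 10^4 CFU of PDA-grown conidia in 0.2 ml saline via lateral tail vein. Treatment 1.5 mg/kg/day i.p., started 24 h post-challenge, given for 10 days; 10 mice/group; checked daily to day 20. Kaplan-Meier mean survival, log rank test.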

In experiment [6] the test system is Scedosporium boydii. Kind of experiment: Antifungal activity against Scedosporium boydii FMR 8627 infected in immunosuppressed OF1 mouse assessed as reduction in kidney fungal burden at 1.5 mg/kg/day, ip administered 24 hrs postinfection for 10 days measured after 20 days. The class given is functional, organism-based.
Experiment [7] relates to Scedosporium apiospermum. Kind of experiment: Antifungal activity against Scedosporium apiospermum IHEM 14464 infected in immunosuppressed OF1 mouse assessed as prolonged survival of mouse at 1.5 mg/kg/day, ip administered 24 hrs postinfection for 10 days measured after 20 days. Type of experiment: functional, organism-based. An outline of the steps: as §1
Experiment [8] deals with Scedosporium boydii. Nature of the experiment: Antifungal activity against Scedosporium boydii FMR 6694 by broth dilution method. Type of experiment: functional.
Experiment [9] relates to Scedosporium boydii. Nature of the experiment: Antifungal activity against Scedosporium boydii FMR 8627 infected in immunosuppressed OF1 mouse assessed as prolonged survival of mouse at 1.5 mg/kg/day, ip administered 24 hrs postinfection for 10 days measured after 20 days. Type of experiment: functional, organism-based. The gist of the method:
as §1

Experiment [10] in a line: Antifungal activity against Scedosporium aurantiacum CBS 116910 by broth dilution method. Type of experiment: functional.
Experiment [11] is described as follows: Antifungal activity against Scedosporium aurantiacum CBS 116910 infected in immunosuppressed OF1 mouse assessed as prolonged survival of mouse at 1.5 mg/kg/day, ip administered 24 hrs postinfection for 10 days measured after 20 days. The class given is functional, organism-based. The gist of the method: as §1
Experiment [12] concerns Scedosporium boydii. Nature of the experiment: Antifungal activity against Scedosporium boydii FMR 8627 by broth dilution method. The class given is functional.
Experiment [13] deals with Scedosporium boydii. Nature of the experiment: Antifungal activity against Scedosporium boydii FMR 6694 infected in immunosuppressed OF1 mouse assessed as reduction in kidney fungal burden at 1.5 mg/kg/day, ip administered 24 hrs postinfection for 10 days measured after 20 days. Type of experiment: functional, organism-based.
The test system of experiment [14] is Scedosporium boydii. Nature of the experiment: Antifungal activity against Scedosporium boydii FMR 6694 infected in immunosuppressed OF1 mouse assessed as prolonged survival of mouse of mouse at 1.5 mg/kg/day, ip administered 24 hrs postinfection for 10 days measured after 20 days. The class given is functional, organism-based. The gist of the method: as §1

Experiment [15] relates to Scedosporium apiospermum. Nature of the experiment: Antifungal activity against Scedosporium apiospermum CBS 117407 infected in immunosuppressed OF1 mouse assessed as prolonged survival of mouse at 1.5 mg/kg/day, ip administered 24 hrs postinfection for 10 days measured after 20 days. Type of experiment: functional, organism-based. The gist of the method: as §1
Experiment [16] deals with Scedosporium apiospermum. Kind of experiment: Antifungal activity against Scedosporium apiospermum CBS 117407 infected in immunosuppressed OF1 mouse assessed as reduction in kidney fungal burden at 1.5 mg/kg/day, ip administered 24 hrs postinfection for 10 days measured after 20 days. The class given is functional, organism-based.
Experiment [17] can be described thus: Antifungal activity against Scedosporium aurantiacum IHEM 15458 by broth dilution method. The class given is functional.
Experiment [18] deals with Scedosporium aurantiacum. Nature of the experiment: Antifungal activity against Scedosporium aurantiacum IHEM 15458 infected in immunosuppressed OF1 mouse assessed as reduction in kidney fungal burden at 1.5 mg/kg/day, ip administered 24 hrs postinfection measured on day 4 postinfection.

In brackets after ≈: the same amount, converted by molar mass. Activity calls are given as the source filed them. No cut-off for these calls is given here.

Turning to `C[C@@H]1[C@H](O)[C@@H](C)/C=C/C=C/C=C/C=C/C=C/C=C/C=C/[C@H](O[C@@H]2O[C@H](C)[C@@H](O)[C@H](N)[C@@H]2O)C[C@@H]2O[C@](O)(C[C@@H](O)C[C@@H](O)[C@H](O)CC[C@@H](O)C[C@@H](O)CC(=O)O[C@H]1C)C[C@H](O)[C@H]2C(=O)O` [AMPHOTERICIN B], the outcome (with Scedosporium aurantiacum [1]; in the experiment with Scedosporium apiospermum [3]; in experiment [5]; in the experiment on Scedosporium boydii [6]; with Scedosporium apiospermum [7]; in the experiment on Scedosporium boydii [9]) was inactive. Also, the result (in [11]; in the experiment on Scedosporium boydii [13]; with Scedosporium boydii [14]; with Scedosporium apiospermum [15]; in the experiment with Scedosporium apiospermum [16]; with Scedosporium aurantiacum [18]) was inactive. The minimal inhibitory concentration (MIC) against Scedosporium apiospermum [2] was 8 µg/mL (≈ 8.66 µM); in the experiment on Scedosporium apiospermum [4], 32 µg/mL (≈ 34.6 µM); in the experiment with Scedosporium boydii [8] it was 32 µg/mL (≈ 34.6 µM); in experiment [10], 32 µg/mL (≈ 34.6 µM); with Scedosporium boydii [12], 8 µg/mL (≈ 8.66 µM); in experiment [17], 32 µg/mL (≈ 34.6 µM).
